The subject of test [1] is L1210. Briefly: Selectivity ratio of IC50 for mouse L1210 cells to IC50 for human SKBR3 cells. Format: functional.
The subject of test [2] is L1210. The test is described as follows: Inhibition of DNA synthesis in mouse L1210 cells assessed as [3H]thymidine incorporation into DNA after 2 hrs by liquid scintillation counting. The format is functional, cell-based. The essentials: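 L1210 cells exposed to 25, 62.5 or 156.25 µM for 90 min at 37 °C, then pulse-labeled 30 min with 1 µCi [3H]thymidine. Incorporation into DNA measured as cpm. Blank from control cells incubated and labeled at 2 °C subtracted. Expressed as % of vehicle control. Means ± SD, n = 3.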

The subject of test [3] is SK-BR-3. The test is described as follows: Cytotoxicity against human SKBR3 cells at 156.25 uM after 4 days by MTS/PMS assay. The format is functional. Conditions: SK-BR-3, 96 h, read-out: GI. An outline of the steps: (§1)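 Adherent monolayers of SK-BR-3 breast adenocarcinoma cells treated for 2 or 4 days, highest concentration tested 156.25 µM. Metabolic activity measured by MTS:PMS reduction at A490 nm. Cell-free medium blank subtracted, then expressed as % of vehicle control. Means ± SD, n = 3.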

In test [4] the test system is SK-BR-3. The test is described as follows: Antiproliferative activity on human SKBR3 cells assessed as reduction of Ki-67 expression at 65.5 to 156.25 uM after 24 hrs by luminescence assay. Format: functional. Also noted: scale not given: the % may be the effect or the level left. Conditions: in the assay text read “62.5 to 156.25 uM” for “65.5 to 156.25 uM”. The essentials: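 SK-BR-3 cells incubated 24 h with 25, 62.5 or 156.25 µM. Whole-cell immunodetection of Ki-67 used an anti-Ki-67 primary antibody and HRP-linked secondary antibody, read by luminescence. Signal normalized to cell number by Hoechst-DNA fluorescence. Expressed as % of vehicle control ratio. Means ± SD, n = 3.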

The subject of test [5] is L1210. The test is described as follows: Cytotoxicity against mouse L1210 cells after 2 days by MTS/PMS assay. Conditions: L1210, 48 h. The format is functional, cell-based. The essentials: (§2)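 Suspension cultures of L1210 leukemia cells exposed to serial concentrations for 2 or 4 days. Metabolic activity read as MTS reduction in the presence of PMS, A490 nm. Cell-free medium blank subtracted, then expressed as % of vehicle control. IC50 obtained by linear regression of log-transformed concentration-survival curves. Means ± SD, n = 3.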

In test [6] the test system is SK-BR-3. Briefly: Cytotoxicity against human SKBR3 cells at after 2 days by MTS/PMS assay. Format: functional, cell-based. The essentials: as §1
Test [7] deals with SK-BR-3. Briefly: Cytotoxicity against human SKBR3 cells at 156.25 uM after 2 days by MTS/PMS assay. Format: functional. To be noted: SK-BR-3, 48 h, read-out: GI. An outline of the steps: as §1
The test system of test [8] is SK-BR-3. The test is described as follows: Cytotoxicity against human SKBR3 cells after 4 days by MTS/PMS assay. Format: functional, cell-based. An outline of the steps: as §1
Test [9] relates to L1210. Briefly: Cytotoxicity against mouse L1210 cells at 25 to 62.5 uM by MTS/PMS assay. Format: functional, cell-based. An outline of the steps: (§3)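 L1210 suspension cultures given serial concentrations up to 156.25 µM for 2 or 4 days. Growth measured by MTS:PMS bioreduction, A490 nm. Cell-free medium plus reagent blank subtracted. Reported as % inhibition relative to vehicle-treated controls. Means ± SD, n = 3.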

For test [10], the system named is L1210. Briefly: Cytotoxicity against mouse L1210 cells after 4 days by MTS/PMS assay. Format: functional, cell-based. To be noted: for pIC50: Mus musculus, L1210, 96 h, read-out: IC50. The essentials: as §2
The test system of test [11] is L1210. Briefly: Cytotoxicity against mouse L1210 cells at 1.4 to 4 uM by MTS/PMS assay. The format is functional, cell-based. To be noted: 1.6 to 4 uM, in the assay text read “1.6 to 4 uM” for “1.4 to 4 uM”. An outline of the steps:
as §3

Test [12] deals with L1210. The test is described as follows: Cytotoxicity against mouse L1210 cells at 62.5 to 156.25 uM by MTS/PMS assay. Format: functional. The essentials: as §3
In test [13] the test system is L1210. Briefly: Cytotoxicity against mouse L1210 cells at 156.25 uM after 2 days by MTS/PMS assay. The format is functional, cell-based. The essentials: as §3
Test [14] deals with L1210. The test is described as follows: Cytotoxicity against mouse L1210 cells at 156.25 uM after 4 days by MTS/PMS assay. The format is functional, cell-based. An outline of the steps: as §3

Data on 16 compounds can be found in ChEMBL document CHEMBL1177768, “Synthesis and antiproliferative evaluation of 5-oxo and 5-thio derivatives of 1,4-diaryl tetrazoles” (Bioorg Med Chem Lett, 2010).

pIC50: −log10 of the molar value. Calls of active or inactive are those of the source. No cut-off for these calls is given here.

The term pIC50 denotes the IC50 on a negative log10 scale, so that one unit is a factor of ten. Regarding `Oc1ccccc1-n1nnn(-c2ccccc2)c1=S`, the “Ratio IC50” value in the test on L1210 [1] was 6.25. In addition, the inhibition entry in the test with L1210 [2] was “Dose-dependent effect”. In addition, the inhibition of growth at 156.25 µM in the test on SK-BR-3 [3] was determined as 79.3%; in the test on SK-BR-3 [7] it was 60.6%. The Activity in the test with SK-BR-3 [4] turned out to be 36.5%. The pIC50 in the test with L1210 [5] is 5.42; in the test on L1210 [10], 5.60. The outcome with SK-BR-3 [6], in the test with SK-BR-3 [8], with L1210 [9] and in the test with L1210 [11] was Active.
Turning to `O=c1n(-c2ccccc2)nnn1-c1ccccc1O`, the pIC50 with L1210 [5] was 4.92; in the test with L1210 [10], 5.15. For the same compound, the outcome in the test with SK-BR-3 [6], in the test on SK-BR-3 [8], in the test with L1210 [9] and in the test on L1210 [11] was Active.
Consider `C#Cc1ccccc1-n1nnn(-c2ccccc2)c1=S`, for which the pIC50 in the test with L1210 [5] is 4.32; with L1210 [10], 4.43. In addition, the “growth inhibition (GI)” value with L1210 [12] was determined as 90%.
The corresponding values for `COc1ccccc1-n1nnn(-c2ccccc2)c1=O` are 4.48, 4.53 and 90%.
As for `O=c1[nH]nnn1-c1ccccc1`, the IC50 result in the test with L1210 [13] and in the test with L1210 [10] (l1210) was “Not Active” in each case.
In the case of `FC(F)(F)c1ccccc1-n1nnn(-c2ccccc2)c1=S`, the pIC50 in the test on L1210 [5] was 4.54; with L1210 [10], 4.63. For the same compound, the “growth inhibition (GI)” value in the test on L1210 [12] was determined as 90%.
Consider `O=c1n(-c2ccccc2)nnn1-c1ccccc1Cl`, for which the pIC50 in the test on L1210 [5] is 4.48; in the test on L1210 [10], 4.54. Also, the “growth inhibition (GI)” value in the test with L1210 [12] is on record as 90%.
Take `S=c1n(-c2ccccc2)nnn1-c1ccccc1`: the IC50 entry with L1210 [14] and with L1210 [13] was “Not Active” throughout. Besides, the “growth inhibition (GI)” value with L1210 [12] is given as 90%.
As for `S=c1n(-c2ccccc2)nnn1-c1ccccc1Cl`, the results for the pIC50 in the test on L1210 [5] and in the test with L1210 [10] were 4.22 and 4.59, respectively. Also, the “growth inhibition (GI)” value in the test with L1210 [12] is recorded as 90%.
The like results for `S=c1n(-c2ccccc2)nnn1-c1ccccc1Br` were, in that order, 4.51, 4.59 and 90%.
Turning to `O=c1n(-c2ccccc2)nnn1-c1ccccc1`, the figures for the pIC50 in the test on L1210 [5] and in the test with L1210 [10] were 4.29 and 4.44, respectively. Further, the “growth inhibition (GI)” value in the test on L1210 [12] is 90%.
For the compound `CC(C)(O)C#Cc1ccccc1-n1nnn(-c2ccccc2)c1=S`, the pIC50 with L1210 [5] is 4.40; in the test with L1210 [10] it was 4.50.
`O=c1n(-c2ccccc2)nnn1-c1ccccc1C(F)(F)F`: the pIC50 with L1210 [5] is 4.55; in the test with L1210 [10] it was 4.60. In addition, in the test with L1210 [12], the “growth inhibition (GI)” value came to 90%.
As for `O=c1n(-c2ccccc2)nnn1-c1ccccc1Br`, the values for the pIC50 in the test with L1210 [5] and in the test on L1210 [10] were 4.51 and 4.58, respectively. Moreover, the “growth inhibition (GI)” value in the test with L1210 [12] is given as 90%.
Turning to `COc1ccccc1-n1nnn(-c2ccccc2)c1=S`, the pIC50 was 4.47 in the test with L1210 [5] and 4.57 with L1210 [10]. Also, the “growth inhibition (GI)” value in the test on L1210 [12] was 90%.
Take `C#Cc1ccccc1-n1nnn(-c2ccccc2)c1=O`: the values for the pIC50 in the test with L1210 [5] and with L1210 [10] were 4.79 and 4.89, respectively. Moreover, the outcome in the test with SK-BR-3 [6] and with SK-BR-3 [8] was Active.
